# PubChem BioAssay AID651628 (The Scripps Research Institute Molecular Screening Center, 2012)
# Activity calls are given as the source filed them.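 Rule for the calls: active = at least one off-target enzyme showing weaker fluorescent probe labeling in any proteome panel; inactive = no off-target enzyme affected in any panel.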
# System: Membrane Proteome
# Assay: proteome-wide probe labelling blockade by competitive ABPP – cell lysate, gel-based fluorescence, soluble and membrane fractions, selectivity assay for PAD4 inhibitor project, late-stage follow-up (AID 651628)
# Conditions: MCF7 proteome, CA-Rh gel-based ABPP, anti-target count, at 10 µM, hits give high values
# Procedure, shortened: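 System: MCF7 soluble or membrane proteome; amount: proteome protein concentration of 1 mg/ml; technique: in-gel fluorescence after SDS-PAGE; medium: DPBS; controls: DMSO-only reference; doses: compound at 10 or 50 µM; probe or stimulus: Chloroacetamide-rhodamine (CA-Rh) labelling probe, 10 µM; timing: compound pre-incubation 1 h, then probe labelling 1 h, both 25 °C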
row,Compound,number of anti-targets
1,COC(=O)c1cccc(-c2ccc3c(n2)C(=O)C(N)=CC3=O)n1,0 (inactive)
2,COC1=C(Br)C(=O)c2nc(-c3ccccn3)ccc2C1=O,> 5 (active)
3,O=C1C=C(Br)C(=O)c2ncccc21,> 5 (active)
4,NC1=CC(=O)c2ccc(-c3cccc(C(=O)O)n3)nc2C1=O,0 (inactive)
5,COC1=C(N)C(=O)c2nc(-c3nc(C(=O)O)c(C)c(-c4ccc(OC)c(OC)c4O)c3N)ccc2C1=O,0 (inactive)
6,COC1=CC(=O)c2nc(C#N)ccc2C1=O,> 5 (active)
7,NC1=CC(=O)c2ccc(-c3ccccn3)nc2C1=O,0 (inactive)
8,COC(=O)c1cccc(-c2ccc3c(n2)C(=O)C(Br)=CC3=O)n1,0 (inactive)
9,NC1=CC(=O)c2cccnc2C1=O,0 (inactive)
10,O=C1C(O)=C(O)C(=O)c2ncccc21,2 (active)
11,COC1=C(Br)C(=O)c2ncccc2C1=O,> 5 (active)
12,COC(=O)c1nc(C(=O)OC)c(NC(C)=O)c(-c2ccccc2Br)c1C,0 (inactive)
13,COC1=C(N)C(=O)c2ncccc2C1=O,0 (inactive)
14,COC1=C(I)C(=O)c2nc(C#N)ccc2C1=O,> 5 (active)
